Reference: ChEMBL document CHEMBL4828720, “Macrocyclic Immunoproteasome Inhibitors as a Potential Therapy for Alzheimer's Disease” (J Med Chem, 2021)
The source made the active and inactive calls. No cut-off for these calls is given here.

Tests used:
[1] = Inhibition of human 20S proteasome Y using Ac-nLPnLD-AMC as fluorogenic substrate measured every minute for 1 hr by fluorescence assay
Outline: (§1)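 Preincubated 1 h with inhibitor at 3-10,000 nM (8 concentrations). Substrates at 100 μM: Ac-PAL-AMC (LMP2), Ac-nLPnLD-AMC (Y), Ac-ANW-AMC (LMP7). Ac-WLA-AMC (X) at 20 μM. AMC fluorescence (360/460 nm) read each minute for 1 h; 3 replicates.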

[2] = Inhibition of human 20S proteasome X using Ac-WLA-AMC as fluorogenic substrate measured every minute for 1 hr by fluorescence assay
Outline: as §1, with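 “Purified human 20S constitutive or immunoproteasome, 50 ng in 20 mM Tris-HCl, 0.5 mM EDTA, 0.035% SDS, pH 8.0. Preincubated” for “Preincubated”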

[3] = target: T1, Proteasome subunit beta type-9 (Homo sapiens, UniProt P28065); assay: Inhibition of human 20S proteasome LMP2 activity in human RPMI-8226 cells overexpressing ABCB1 using Ac-PAL-AMC as fluorogenic substrate incubated for 72 hrs by fluorescence assay; assay type: cell-based
T1 sequence (P28065 whole entry): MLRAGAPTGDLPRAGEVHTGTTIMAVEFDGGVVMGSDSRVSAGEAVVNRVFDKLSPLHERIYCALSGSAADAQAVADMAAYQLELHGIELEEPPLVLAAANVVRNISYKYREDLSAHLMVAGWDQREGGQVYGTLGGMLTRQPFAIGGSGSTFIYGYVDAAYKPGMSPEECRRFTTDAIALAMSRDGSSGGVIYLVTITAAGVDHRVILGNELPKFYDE

[4] = target: T2, Proteasome subunit beta type-9 (Homo sapiens) (UniProt P28065); assay: Inhibition of human 20S proteasome LMP2 activity in human NCI/ADR-RES cells overexpressing ABCB1 using Ac-PAL-AMC as fluorogenic substrate incubated for 72 hrs in presence and absence of verapamil by fluorescence assay; assay type: cell-based
T2 sequence (whole entry): T1 sequence (P28065 whole entry)

[5] = Drug concentration in ICR mouse brain at 10 mg/kg, iv after 1 hr by LC-MS/MS analysis; assay type: ADME, organism-based; conditions: in vivo
Outline: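 ICR mice received a single intravenous dose of 10 mg/kg. Brain homogenates taken at 1 h post-dose were assayed for compound level and for LMP2 activity.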

Mus musculus [6] = assay: Cognitive enhancing effect in Tg2576 mouse assessed as reduction in escape latency at 10 mg/kg, iv administered twice weekly and measured after 5 days by Morris water maze test; assay type: functional, organism-based; conditions: time 5.0 day
Outline: (§2)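 Tg2576 mice, 9 months old, given 10 mg/kg twice weekly for 3 weeks. Morris water maze in 25 ± 1 °C water, platform hidden 1-1.5 cm below surface. Three 60-s trials a day from randomized start points for 5 days. Swim paths tracked from an overhead camera. Single probe trial on day 6 scored as time in target quadrant. n=5 treated, n=12 control on days 4-5; Student's t-test.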

Mus musculus [7] = assay: Cognitive enhancing effect in Tg2576 mouse assessed as improvement in spatial learning and memory by measuring increase in time spent in target quadrant at 10 mg/kg, iv administered twice weekly and measured after 6 days during probe trial by Morris water maze test; assay type: functional, organism-based; conditions: time 6.0 day; outline: as §2
Mus musculus [8] = organism: Mus musculus; assay: Protection against inflammation-triggered RPE degeneration in Tg2576 mouse by immunostaining based confocal microscopic analysis; assay type: functional, organism-based
Outline: (§3)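 RPE collected after behavioral testing from treated Tg2576 mice and from age-matched non-transgenic ICR mice. Eyecups dissected in ice-cold PBS and retina removed. Tissue permeabilized with 0.2% Triton X-100 for 15 min, blocked with 3% BSA, then anti-β-catenin (1:100) overnight at 4 °C. Alexa 555 secondary 2 h, imaged by confocal microscopy.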

[9] = Effect on RPE structural integrity in ICR mouse by immunostaining based confocal microscopic analysis; assay type: ADME; outline: as §3
[10] = Toxicity in Tg2576 mouse; conditions: in vivo
[11] = target: Proteasome subunit beta type-9 (Mus musculus) (UniProt P28076); assay: Inhibition of LMP2 in mouse BV-2 cells
Sequence of Proteasome subunit beta type-9 (Mus musculus) (P28076 whole entry, looked up): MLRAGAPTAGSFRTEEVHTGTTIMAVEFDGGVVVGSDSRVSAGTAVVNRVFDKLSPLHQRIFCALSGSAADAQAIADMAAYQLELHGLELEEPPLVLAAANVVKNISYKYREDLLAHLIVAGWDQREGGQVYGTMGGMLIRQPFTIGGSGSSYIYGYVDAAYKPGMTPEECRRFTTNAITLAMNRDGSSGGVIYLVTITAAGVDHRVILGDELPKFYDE

SMILES: C[C@]1(C(=O)[C@H](Cc2ccccc2)NC(=O)[C@@H]2Cc3ccc(cc3)OCCCCCCCC(=O)N3CCC[C@H]3C(=O)N2)CO1
- IC50 [1]: 8.38 µM
- IC50 [2]: 4.64 µM
- IC50 [3]: 0.106 µM
- inhibition [4]: Active
- Ct [5]: 3.5 pmol/g
- Activity (Mus musculus [6]): Active
- Activity (Mus musculus [7]): Active
- Activity (Mus musculus [8]): Active
- Activity [9]: Non-Toxic
- Activity [10]: Non-Toxic
- inhibition [11]: Active
